Reference: PMC5198968 (Cancer Science, 2016)
“Also recorded” adds a separate entry of the source.

What was measured:
[1] = test system: Japanese patients with advanced hepatocellular carcinoma; assay: Phase I dose escalation: dose-limiting toxicities and maximum tolerated dose; assay type: in vivo, human
Outline: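 Doses started at 150 mg b.i.d. (group I) or 100 mg b.i.d. (group II) and escalated to 200 mg, with 3–9 patients per level. DLTs were drug-related AEs in cycle 1: grade 4 neutropenia lasting ≥8 days, febrile neutropenia or thrombocytopenia, most non-hematological grade ≥3 events, or defined liver-enzyme or bilirubin rises. Escalation required DLT incidence <33.3% (0/3, 1/6, 2/9). Twelve patients were added at the MTD.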

[2] = test system: Japanese patients with advanced hepatocellular carcinoma; assay: Efficacy: tumor response; assay type: in vivo, human
[3] = test system: patients with advanced solid tumors; settings: phase I studies in advanced solid tumors; cited from earlier work
[4] = 200 mg b.i.d., expansion cohort

SMILES: COC(=O)c1ccc2c(c1)NC(=O)/C2=C(\Nc1ccc(N(C)C(=O)CN2CCN(C)CC2)cc1)c1ccccc1 [nintedanib]
- DLT of grade 3 diarrhea [1, 4]: one patient in group I
- DLT of grade 3 drug-induced liver injury [1, 4]: one patient in each group
- Patients who experienced a DLT ([1]; 200 mg b.i.d., including expansion cohort, of 19 patients): three
- Maximum tolerated dose (MTD) ([1]; both groups (mild and moderate liver impairment), oral, 28-day cycles): 200 mg b.i.d.
- DLT during the MTD period (cycle 1) ([1]; group I (150, 200 mg b.i.d.) and group II (100, 150, 200 mg b.i.d.), dose escalation): No dose‐limiting toxicities were reported; also recorded: No patient experienced a DLT
- Objective tumor response (RECIST 1.0, investigator assessment) ([2]; both groups): no complete or partial responses
- Stable disease ([2]; group I (12 patients; 10 treated at the MTD)): 75.0%
- Patients with response by AFP (decline from baseline of >20% in AFP levels) ([2]; group I, nine patients (56.3%) evaluable): three
- Patients who had progressed at the time of analysis ([2]; group I, of 16 patients): 15 patients
- Median time to progression (TTP) ([2]; group I, overall, 95% CI 1.05–5.52): 2.8 months
- Median time to progression (TTP) ([2]; group I, prior sorafenib treatment, 95% CI 1.05–5.68): 2.8 months
- Median time to progression (TTP) ([2]; group I, treated at the MTD of 200 mg b.i.d., 95% CI 1.05–5.52): 2.8 months
- Patients who had progressed at the time of analysis ([2]; group II, all patients): 14 patients
- Patients with response by AFP ([2]; group II, nine patients (64.3%) evaluable): three
- Median time to progression (TTP) ([2]; group II, overall, 95% CI 0.95–6.70): 3.2 months
- Median time to progression (TTP) ([2]; group II, prior sorafenib treatment, 95% CI 0.95–6.70): 2.8 months
- Median time to progression (TTP) ([2]; group II, treated at the MTD of 200 mg b.i.d., 95% CI 0.95–5.62): 2.8 months
- Computed tomography finding in metastatic lymph node lesions ([2]; one patient of group I, after 1 month of nintedanib treatment): tumor necrosis
- Stable disease ([2]; patients in each group): > 75%
- Primary DLT [3]: elevated liver enzymes
